Data reported in ChEMBL document CHEMBL3600340, “Design and synthesis of new barbituric- and thiobarbituric acid derivatives as potent urease inhibitors: Structure activity relationship and molecular modeling studies” (Bioorg Med Chem, 2015).
pIC50: −log10 of the molar value.

Molecular target: Urease (Canavalia ensiformis, UniProt P07374)
Test: Inhibition of jack bean Urease assessed as ammonia production after 15 mins by indophenol method
Procedure, shortened: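 Jack bean urease preincubated with test compound (0.5 mM, concentration as printed) in buffer containing 100 mM urea at 30 °C for 15 min, pH 6.8. Ammonia quantified by indophenol method (phenol/nitroprusside plus alkaline hypochlorite). Absorbance read at 630 nm after 50 min.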

Urease, sequence (P07374 whole entry): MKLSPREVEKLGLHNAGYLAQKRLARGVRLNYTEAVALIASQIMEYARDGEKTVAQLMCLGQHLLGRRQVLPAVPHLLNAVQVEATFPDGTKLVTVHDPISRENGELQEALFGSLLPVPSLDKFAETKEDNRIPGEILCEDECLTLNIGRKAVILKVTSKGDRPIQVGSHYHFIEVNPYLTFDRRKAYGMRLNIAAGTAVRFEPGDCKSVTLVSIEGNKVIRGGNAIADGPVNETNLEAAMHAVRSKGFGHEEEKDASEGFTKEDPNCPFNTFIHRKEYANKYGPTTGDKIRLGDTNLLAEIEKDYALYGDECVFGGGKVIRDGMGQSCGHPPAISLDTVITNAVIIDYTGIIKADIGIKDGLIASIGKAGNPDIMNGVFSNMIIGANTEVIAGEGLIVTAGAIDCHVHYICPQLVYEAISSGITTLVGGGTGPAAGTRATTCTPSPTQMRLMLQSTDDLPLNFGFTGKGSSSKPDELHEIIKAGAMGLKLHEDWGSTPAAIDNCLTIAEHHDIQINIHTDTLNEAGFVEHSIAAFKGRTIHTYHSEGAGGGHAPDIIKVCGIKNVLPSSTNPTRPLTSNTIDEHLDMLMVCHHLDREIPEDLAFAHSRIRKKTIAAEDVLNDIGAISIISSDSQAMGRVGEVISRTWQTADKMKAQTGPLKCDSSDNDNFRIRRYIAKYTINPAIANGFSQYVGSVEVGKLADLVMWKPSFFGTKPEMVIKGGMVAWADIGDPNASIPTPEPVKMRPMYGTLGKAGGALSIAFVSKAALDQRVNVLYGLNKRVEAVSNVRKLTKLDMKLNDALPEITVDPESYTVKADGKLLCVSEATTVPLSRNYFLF

**Q.** With `O=C1NC(=S)NC(=O)C1=CNc1ccccc1S` as the compound, how does the pIC50 read?
**A.** 4.82

**Q.** `O=C1NC(=S)NC(=O)C1=CNc1cc([N+](=O)[O-])ccc1C(=O)O` was tested. Which pIC50 did it give?
**A.** 5.07

**Q.** With `O=C1NC(=S)NC(=O)C1=CNc1ccccc1C(=O)O` as the compound, how does the pIC50 read?
**A.** 4.89

**Q.** With `O=C1NC(=S)NC(=O)C1=CNc1ccc(C(=O)O)cc1` as the compound, how does the pIC50 read?
**A.** 5.05

**Q.** With `O=C1NC(=O)C(=CNc2ccc(C(=O)O)c(O)c2)C(=O)N1` as the compound, how does the pIC50 read?
**A.** 4.05

**Q.** `O=C1NC(=S)NC(=O)C1=CNc1ccc(C(F)(F)F)cc1` was tested. Which pIC50 did it give?
**A.** 3.87

**Q.** With `O=C1NC(=S)NC(=O)C1=CNc1cc(C(=O)O)ccc1O` as the compound, how does the pIC50 read?
**A.** 4.72

**Q.** `O=C1NC(=O)C(=CNc2ccccc2S)C(=O)N1` was tested. Which pIC50 did it give?
**A.** 4.28

**Q.** `O=C1NC(=S)NC(=O)C1=CNc1cccc(C(F)(F)F)c1` was tested. Which pIC50 did it give?
**A.** 4.61

**Q.** How did the pIC50 turn out when `O=C1NC(=S)NC(=O)C1=CNc1ccccc1O` was run?
**A.** 4.71

**Q.** `O=C1NC(=S)NC(=O)C1=CNc1cc(C(=O)O)ccc1Cl` was tested. Which pIC50 did it give?
**A.** 4.57

**Q.** With `O=C1NC(=S)NC(=O)C1=CNc1ccccc1C(F)(F)F` as the compound, how does the pIC50 read?
**A.** 4.19

**Q.** With `O=C1NC(=S)NC(=O)C1=CNc1cc([N+](=O)[O-])ccc1C(F)(F)F` as the compound, how does the pIC50 read?
**A.** 4.54

**Q.** With `O=C1NC(=O)C(=CNc2ccc([N+](=O)[O-])c(C(=O)O)c2)C(=O)N1` as the compound, how does the pIC50 read?
**A.** 4.59

**Q.** `O=C1NC(=S)NC(=O)C1=CNc1ccc(I)cc1` was tested. Which pIC50 did it give?
**A.** 4.38

**Q.** `O=C1NC(=S)NC(=O)C1=CNc1ccc([N+](=O)[O-])c(C(=O)O)c1` was tested. Which pIC50 did it give?
**A.** 4.40

**Q.** With `O=C1NC(=S)NC(=O)C1=CNc1cc(Cl)cc(Cl)c1` as the compound, how does the pIC50 read?
**A.** 4.05

**Q.** With `O=C1NC(=S)NC(=O)C1=CNc1cccc(C(=O)O)c1` as the compound, how does the pIC50 read?
**A.** 4.66

**Q.** With `O=C1NC(=S)NC(=O)C1=CNc1ccc(C(=O)O)c(O)c1` as the compound, how does the pIC50 read?
**A.** 4.49
